# Compounds with a hit are over-represented: about 10% of the library has one in this group of screens.
# Lmaj promast: inhibitors of Leishmania major promastigote growth. 200,000 tested, 9% active. inhibition, % at 10 µM. AID 1063. Leishmania major promastigotes, resazurin fluorescence viability; in the data active means inhibition above about 50%;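 further: promastigotes grown with compound for 44 hours at 28 °C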
# WT yeast gro inh: growth inhibition of WT yeast, mitochondrial fusion screen. mitochondrial fusion phenotypic screen, WT strain. inhibition, % at 10 µM. AID 1362. 190,000 tested, 2.1% active; in the data active means inhibition above about 58%; tested in S. cerevisiae
# PMI activator: increases human mannose-6-phosphate isomerase activity | purified human PMI, coupled resazurin fluorescence, 20 min; hits give high values; 1 = vehicle control, 0 substrate-free wells | 190,000 tested, 0.005% active | activation factor at 20 µM | AID 1214;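 active means activation factor of 2 or more at 20 µM, relative to plate controls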
# Target sequence (P34949 whole entry, looked up): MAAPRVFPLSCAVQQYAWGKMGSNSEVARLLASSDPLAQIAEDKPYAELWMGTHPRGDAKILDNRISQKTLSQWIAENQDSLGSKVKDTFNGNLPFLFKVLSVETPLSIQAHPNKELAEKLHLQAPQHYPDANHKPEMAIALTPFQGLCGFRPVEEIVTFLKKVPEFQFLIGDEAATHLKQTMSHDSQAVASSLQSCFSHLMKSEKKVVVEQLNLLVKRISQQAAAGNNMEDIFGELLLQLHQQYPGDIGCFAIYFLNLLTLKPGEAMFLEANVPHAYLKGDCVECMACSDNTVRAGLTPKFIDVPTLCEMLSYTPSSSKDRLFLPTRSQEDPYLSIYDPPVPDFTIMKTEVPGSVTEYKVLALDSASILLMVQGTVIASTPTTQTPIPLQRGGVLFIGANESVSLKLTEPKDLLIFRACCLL
# Diaphorase act: activates diaphorase or chemically reduces, flagging diaphorase assay artifacts. Diaphorase/resazurin coupled assay, resorufin fluorescence, 16 min; hits give high values; 1 = vehicle wells, 0 = NADH-free wells. activation factor at 20 µM. 190,000 tested, 0.005% active;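 active means diaphorase activity raised at least twofold by the compound at 20 µM; inactive means activation factor below 2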
#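 Material: purified diaphorase enzyme from Clostridium kluyveri; Also added: 0.114 mM NADH and 0.1 mM resazurin, final amounts; Doses: single compound dose of 20 µM, 1% DMSO final; Times: 16 min enzyme reaction, ambient temperature; Detection: resorufin fluorescence, excitation 544 nm, emission 590 nm; Measure: increased resorufin signal from activators or reducing compounds.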
# PMI act hi M6P: PMI (human) activation, high substrate; P34949; coupled PMI enzyme assay, resazurin fluorescence, 20 min; hits give high values; 1 = untreated enzyme, 0 = substrate-free blank; activation factor at 20 µM; 190,000 tested, 0.34% active;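 active means activation factor of 2 or more at 20 µM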
#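 Test system: human phosphomannose isomerase with PGI, G6PDH, diaphorase coupling enzymes; Amount: PMI at 15 ng/mL final; Reagent: Mannose-6-phosphate 1.0 mM (near-saturating) plus 0.22 mM NADP+; Timing: 20 min, room temperature; Technique: resorufin fluorescence at Ex 544/Em 590 nm; Dosing: 20 µM single dose.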
# * hit, by the source's call; · = not tested or not shown.
SMILES,Lmaj promast,WT yeast gro inh,PMI activator,Diaphorase act,PMI act hi M6P
O=C(CNC1CCCCCC1)Nc1ccc(N2CCCC2)cc1,19,4,0.9,0.9,0.9
Cc1ccc(S(=O)(=O)N(CC(=O)N=Nc2c(O)[nH]c3ccccc23)c2ccc(C)c(C)c2)cc1,96*,22,0.9,0.7,0.9
CCOc1cc(/C=C2\C(=O)N(Cc3ccc(C)cc3)C(C)=C2C(=O)OC)ccc1O,48,10,0.8,0.6,0.5
O=C(C1=C[C@H](C2CCCCC2)C[C@H](OCc2ccc(CO)cc2)O1)N1CCN(Cc2ccccc2)CC1,35,72*,0.7,0.7,0.8
Cc1[nH][nH]c(=O)c1C(c1c(C)[nH][nH]c1=O)c1cn(Cc2ccc(Cl)c(Cl)c2)c2ccccc12,99*,71*,0.7,0.6,0.4
Cc1cc2nnc(SCC(=O)Nc3cccc(S(=O)(=O)N4CCOCC4)c3)n2c2ccccc12,0,-21,0.8,0.5,0.8
CCOC(=O)C1CN(S(=O)(=O)c2ccc(OC)cc2)c2cc(S(=O)(=O)CC)ccc2O1 (centres undefined),-3,-5,0.9,1,0.9
CSc1ccc(CN(C)CC(=O)Nc2ccc(C)cc2Br)cc1,6,62*,1.1,0.9,1
Cc1nc2ccc(C(=O)NCc3ccc4c(c3)OCO4)cc2s1,-4,64*,0.9,0.9,0.9
O=C(NCCNCc1ccc(F)cc1)c1ccco1,54*,-19,1,0.9,1
CCC(c1nnnn1Cc1ccc2c(c1)OCO2)N1CCN(c2ccc(OC)cc2)CC1 (centres undefined),71*,2,1.1,0.9,0.8
C/C(=N\NC(=O)CC(C)C)c1ccc(N2CCCCC2)cc1,42,16,1,0.8,0.9
COc1cc(CN2CCN(C(C)C)C(CCO)C2)ccc1OCc1ccccc1 (centres undefined),33,5,1,1,1.1
COc1ccc(/C=C/C(=O)NCc2ccccn2)cc1OC,0,-3,1,1.2,0.9
Cc1cc(C)cc(NS(=O)(=O)c2ccc(NC(=S)Nc3ccccc3)cc2)c1,82*,0,0.9,0.7,0.8
O=C1C2C3C=CC(CC3)C2C(=O)N1c1ccccc1[N+](=O)[O-] (centres undefined),4,-6,1.3,1.1,1.3
CC12CCC(C(=O)NCc3cccnc3)(OC1=O)C2(C)C (centres undefined),-5,-1,1,0.9,1
CN1c2ccccc2C(C)(C)C12CC(c1cccc(S(=O)(=O)N3CCCC3)c1)=NO2 (centres undefined),73*,5,1.1,1,1.1
Nn1c(SCC(=O)N2CCCc3ccccc32)nnc1-c1ccccc1,-4,2,1,0.9,1
COC(=O)c1ccc(C(=O)N(CCN(C)C)c2nc3c(Cl)cccc3s2)cc1,16,-2,1.1,0.9,1.1
Cc1[nH]n(-c2ccccc2)c(=O)c1C=Nc1cccc2cccnc12,64*,-6,0.9,0.8,0.6
COc1cccc([C@@H]2Oc3ccc(Br)cc3C(=O)[C@H]2OC(=O)NC2CCCC2)c1,12,47,0.8,0.8,0.9
O=C(Cn1c(=O)oc2cc(S(=O)(=O)N3CCc4ccccc43)ccc21)N1CCCCC1,98*,-7,0.9,0.9,1
COc1ccc(C(=O)NCCCc2nc3ccccc3n2Cc2ccccc2C)cc1OC,77*,-13,1.1,0.7,0.9
COc1ccc(CCNC(=O)CC(c2ccccc2)c2cccc(C)c2O)cc1OC (centres undefined),7,2,0.8,0.9,0.8
SMILES,Lmaj promast,WT yeast gro inh,PMI activator,Diaphorase act,PMI act hi M6P
CC(C)(O)C#Cc1ccc(CN2CCCC(CO)(Cc3cccc(Cl)c3)C2)cc1 (centres undefined),97*,23,·,·,·
CC1(c2ccc([N+](=O)[O-])cc2)CC(C)(C)N(C(=O)c2ccccc2)c2ccccc21 (centres undefined),11,77*,0.8,0.9,1
Cc1nc(-c2cccc(NS(=O)(=O)c3ccc4ccccc4c3)c2)cs1,-5,60*,0.9,0.9,1
Cc1c(N=Cc2cccs2)c(=O)n(-c2ccccc2)n1C,-3,-15,0.9,0.9,1
CCOc1ccccc1-n1c(CN2CCN(C(=O)c3ccco3)CC2)nc2ccccc2c1=O,34,70*,1,1,1.1
CSc1nc(N)nc(SCC(=O)Nc2cccc(F)c2)c1C#N,9,5,0.9,0.9,1
O=C(Nc1ccccc1)C1=C[C@@H](C2CCCCC2)C[C@@H](OCc2ccc(CO)cc2)O1,97*,36,0.8,0.7,0.9
Fc1ccccc1Cc1noc(CN(Cc2ccccn2)CC2CCCO2)n1 (centres undefined),-5,17,1,1,1
CS(=O)(=O)N1CCC(C(=O)N2CCN(C(c3ccccc3)c3ccccc3)CC2)CC1,67*,-2,0.9,0.9,0.9
CCC(C)C(=O)Nc1nnc(SCC(=O)NC(C)(C)C)s1 (centres undefined),-5,2,1.2,1.1,1.1
c1ccc(CCN(Cc2ccccc2)C2CCN(C3CCCC3)CC2)cc1,92*,24,1,1,1
Cc1ccc(N(C(=O)Cn2nnc(-c3ccc(F)cc3)n2)C(CC(C)C)C(=O)NCC2CCCO2)cc1 (centres undefined),2,31,0.8,0.8,0.9
